This is an account of results in ChEMBL document CHEMBL1139999, “Discovery of pyrazine carboxamide CB1 antagonists: the introduction of a hydroxyl group improves the pharmaceutical properties and in vivo efficacy of the series” (Bioorg Med Chem Lett, 2007).

Broadly, the Ki is the equilibrium dissociation constant of an inhibitor or competing ligand from its target. The term inhibition denotes how much of the control response was suppressed. One may read the AUC(0-t) as exposure summed from dosing to a finite time, without extrapolation to infinity. Broadly, the Tmax is the time from dosing to the highest level. For orientation: solubility means how much of the substance goes into solution per volume.

≈ marks a conversion by molar mass, not a printed value. Calls of active or inactive are those of the source. No cut-off for these calls is given here.

Data set [1] deals with T1, Cannabinoid receptor 1 (Homo sapiens, UniProt P21554). The data set can be described thus: Binding affinity to human CB1 receptor.
Data set [2] has as its target T1, Cannabinoid receptor 1. Briefly: Binding affinity to human CB1 receptor at 13 uM.
The subject of data set [3] is Rattus norvegicus. The data set can be described thus: Reduction in feeding in food deprived Sprague-Dawley rat feeding model at 10 mg/kg, po after 4 hrs. It is filed as functional. Set-up: scale not given: the % may be the effect or the level left. A digest of the protocol:
(§1)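 Rats were fasted and then dosed orally at 10 mg/kg. Food was reintroduced 30 min after dosing, and refeeding was quantified versus vehicle-treated animals at 2, 4 and 24 h post-dose. Locomotor activity was also monitored.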

A short description of data set [4]: AUC(0 to 4 hrs) in Sprague-Dawley rat at 10 mg/kg, po. The conditions noted are these: plasma. It is filed as ADME, organism-based. Set-up: time < 4 hr, dose 10 mg/kg, route oral. In short, it runs like this:
(§2)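 Oral PK in male Sprague-Dawley rats dosed at 10 mg/kg. Plasma sampled over 0–4 h for AUC(0–4h) and Tmax. Brain and plasma concentrations were taken at 4 h to give the brain/plasma ratio. Values are averages of n = 2 rats.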

A short description of data set [5]: Average Tmax in Sprague-Dawley rat at 10 mg/kg, po. It is filed as ADME, organism-based. Further details: dose 10 mg/kg, route oral. The conditions noted are these: in vivo. A digest of the protocol:
as §2

The test system of data set [6] is Rattus norvegicus. The data set can be described thus: Reduction in feeding in food deprived Sprague-Dawley rat feeding model at 10 mg/kg, po after 24 hrs. Further details: scale not given: the % may be the effect or the level left. It is filed as functional. A digest of the protocol: as §1
Data set [7] has as its system Rattus norvegicus. The data set can be described thus: Reduction in feeding in food deprived Sprague-Dawley rat feeding model at 10 mg/kg, po after 2 hrs. Set-up: scale not given: the % may be the effect or the level left. It is filed as functional. A digest of the protocol: as §1
Data set [8] is described as follows: Ratio of drug level in brain to plasma in Sprague-Dawley rat at 10 mg/kg, po after 4 hrs. It is filed as ADME, organism-based. Further details: dose 10 mg/kg, route oral. Conditions: read-out: BPR. A digest of the protocol: as §2
A short description of data set [9]: Drug level in Sprague-Dawley rat brain at 10 mg/kg, po after 4 hrs. The data set is classed as ADME, organism-based. Set-up: dose 10 mg/kg, route oral. The conditions noted are these: read-out: Drug uptake. A digest of the protocol: as §2
Data set [10] concerns the target Cannabinoid receptor 1 (Rattus norvegicus, UniProt P20272). Briefly: Binding affinity to rat CB1 receptor.
Data set [11] has as its system Rattus norvegicus. Briefly: Change in food intake in Sprague-Dawley rat at 10 mg/kg, po. It is filed as functional, organism-based. Further details: dose 10 mg/kg. In short, it runs like this: (§3)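 Ad libitum-fed rats trained to operate a lever to obtain food were dosed orally at 10 or 30 mg/kg. Cumulative food intake was measured at 4 h versus vehicle-treated controls, with significance testing (p < 0.05).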

Data set [12] relates to Rattus norvegicus. Briefly: Change in food intake in Sprague-Dawley rat at 30 mg/kg, po after 4 hrs. It is filed as functional. A digest of the protocol: as §3
The nature of data set [13]: Drug level in Sprague-Dawley rat brain at 30 mg/kg, po after 4 hrs. Further details: dose 30 mg/kg, route oral. The conditions noted are these: read-out: Drug uptake. The data set is classed as ADME, organism-based. A digest of the protocol: (§4)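 Male Sprague–Dawley rats dosed orally at 30 mg/kg as a suspension in 0.5% Methocel/1% Tween 80/water. Plasma and brain levels measured, with brain concentration and brain/plasma ratio taken at 4 h. AUC covers 0–4 h. Values are averages of n = 2 rats.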

Data set [14] can be described thus: Average Tmax in Sprague-Dawley rat at 30 mg/kg, po. The conditions noted are these: in vivo. The data set is classed as ADME, organism-based. Set-up: dose 30 mg/kg, route oral. A digest of the protocol: as §4
The nature of data set [15]: AUC(0 to 4 hrs) in Sprague-Dawley rat at 30 mg/kg, po. The data set is classed as ADME, organism-based. Further details: time < 4 hr, dose 30 mg/kg, route oral. The conditions noted are these: plasma. In short, it runs like this:
as §4

The nature of data set [16]: Ratio of drug level in brain to plasma in Sprague-Dawley rat at 30 mg/kg, po after 4 hrs. It is filed as ADME, organism-based. Set-up: dose 30 mg/kg, route oral. Conditions: read-out: Drug uptake. A digest of the protocol:
as §4

Data set [17] in a line: Aqueous solubility at pH 6.5. It is filed as physicochemical.

T1 sequence (P21554 whole entry): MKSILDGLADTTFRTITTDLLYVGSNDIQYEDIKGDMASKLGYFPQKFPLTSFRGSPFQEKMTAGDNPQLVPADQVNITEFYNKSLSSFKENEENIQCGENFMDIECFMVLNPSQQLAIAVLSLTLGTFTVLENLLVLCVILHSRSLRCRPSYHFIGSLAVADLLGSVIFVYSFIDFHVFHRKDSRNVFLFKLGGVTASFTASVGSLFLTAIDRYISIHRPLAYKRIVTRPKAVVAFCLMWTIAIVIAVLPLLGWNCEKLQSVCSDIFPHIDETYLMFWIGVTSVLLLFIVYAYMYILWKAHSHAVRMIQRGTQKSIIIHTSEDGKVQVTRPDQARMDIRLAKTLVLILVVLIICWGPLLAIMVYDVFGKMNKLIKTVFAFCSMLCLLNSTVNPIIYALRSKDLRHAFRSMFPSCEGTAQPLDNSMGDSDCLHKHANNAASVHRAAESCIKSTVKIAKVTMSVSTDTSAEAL
Cannabinoid receptor 1 (Rattus norvegicus, UniProt P20272), sequence (P20272 whole entry): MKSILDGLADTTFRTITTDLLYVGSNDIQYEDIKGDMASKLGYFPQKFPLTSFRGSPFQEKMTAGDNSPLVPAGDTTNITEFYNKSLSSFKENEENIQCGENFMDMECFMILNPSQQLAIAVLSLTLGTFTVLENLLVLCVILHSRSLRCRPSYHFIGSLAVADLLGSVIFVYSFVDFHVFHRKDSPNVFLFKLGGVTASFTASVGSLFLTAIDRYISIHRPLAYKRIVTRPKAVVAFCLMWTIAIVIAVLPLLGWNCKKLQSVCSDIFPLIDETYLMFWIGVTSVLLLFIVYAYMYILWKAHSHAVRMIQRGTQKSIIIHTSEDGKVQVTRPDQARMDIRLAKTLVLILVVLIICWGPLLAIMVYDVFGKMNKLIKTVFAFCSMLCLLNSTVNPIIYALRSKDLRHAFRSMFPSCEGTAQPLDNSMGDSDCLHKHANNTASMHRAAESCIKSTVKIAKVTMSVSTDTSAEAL

For the compound `Cc1ccc(-c2ncc(C(=O)N[C@@H](C(N)=O)c3ccccc3)nc2-c2ccc(C)cc2)cc1`, at Cannabinoid receptor 1 [1], the Ki is 238 nM.

On Cannabinoid receptor 1 [1], `Cc1ccc(-c2ncc(C(=O)N[C@@H]3CCCC[C@H]3CO)nc2-c2ccc(C)cc2)cc1` showed a Ki of 50 nM.

`Cc1ccc(-c2ncc(C(=O)N3CCC(O)CC3)nc2-c2ccc(C)cc2)cc1` had an inhibition on Cannabinoid receptor 1 [2] of 38%.

Take `CCCC(CO)NC(=O)c1cnc(-c2ccc(C)cc2)c(-c2ccc(C)cc2)n1` (configuration not stated): at Cannabinoid receptor 1 [1], the affinity, expressed as Ki, was 158 nM.

Compound `Cc1ccc(-c2ncc(C(=O)N[C@@H](CO)C(C)C)nc2-c2ccc(C)cc2)cc1` had a Ki on Cannabinoid receptor 1 [1] of 316 nM.

Turning to `CCNC(=O)c1cnc(-c2ccc(C)cc2)c(-c2ccc(C)cc2)n1`, the Ki on Cannabinoid receptor 1 [1] was 2380 nM.

Regarding `Cc1ccc(-c2ncc(C(=O)N[C@H](CO)CC(C)C)nc2-c2ccc(C)cc2)cc1`, the Activity was 32% with Rattus norvegicus [3], 16% in the data set on Rattus norvegicus [6], 37% in the data set with Rattus norvegicus [7] and 34% in the data set on Rattus norvegicus [12]. Also, the AUC(0-t) at 4 h in data set [4] came to 0.541 µM·h. Moreover, the Tmax in data set [5] amounted to 1 h. Moreover, the Kp at 4 h in data set [8] was determined as 3. The concentration at 4 h in data set [9] came out at 306 nM. Moreover, the Ki turned out to be 35 nM on Cannabinoid receptor 1 [10] and 45 nM on Cannabinoid receptor 1 [1]. In addition, the result in the data set on Rattus norvegicus [11] was inactive.

Regarding `Cc1ccc(-c2ncc(C(=O)N[C@@H](CC(C)C)C(N)=O)nc2-c2ccc(C)cc2)cc1`, the Ki on Cannabinoid receptor 1 [1] turned out to be 105 nM.

Turning to `Cc1ccc(-c2ncc(C(=O)NC(C)C)nc2-c2ccc(C)cc2)cc1`, at Cannabinoid receptor 1 [1], the Ki stood at 656 nM.

In turn, `Cc1ccc(-c2ncc(C(=O)NC(C)COc3c(C)cccc3C)nc2-c2ccc(C)cc2)cc1` (configuration not stated) displayed a Ki on Cannabinoid receptor 1 [1] of 39 nM.

For the compound `Cc1ccc(-c2ncc(C(=O)Nc3ccccc3)nc2-c2ccc(C)cc2)cc1`, the Ki at Cannabinoid receptor 1 [1] amounted to 509 nM.

The compound `CC(C)C[C@@H](CO)NC(=O)c1cnc(-c2ccc(Cl)cc2)c(-c2ccc(Cl)cc2)n1` yielded an AUC(0-t) at 4 h in data set [4] of 0.736 µM·h. The Tmax in data set [5] came to 1 h. In [8], the Kp at 4 h came to 3.1. Besides, in [9], the concentration at 4 h turned out to be 491 nM. Besides, the values for the Ki on Cannabinoid receptor 1 [10] and at Cannabinoid receptor 1 [1] were 30 nM and 14 nM, respectively.

For the compound `Cc1ccc(-c2ncc(C(=O)N[C@@H](CO)CC(C)C)nc2-c2ccc(C)cc2)cc1`, the inhibitory constant (Ki) on Cannabinoid receptor 1 [1] amounted to 460 nM.

At Cannabinoid receptor 1 [1], `Cc1ccc(-c2ncc(C(=O)NCC3CCCCC3)nc2-c2ccc(C)cc2)cc1` showed a Ki of 59 nM.

`Cc1ccc(-c2ncc(C(=O)NCCO)nc2-c2ccc(C)cc2)cc1`: affinity at Cannabinoid receptor 1 [1] was put at a Ki of 8430 nM.

On to `CCC(COCc1ccccc1)NC(=O)c1cnc(-c2ccc(C)cc2)c(-c2ccc(C)cc2)n1` (configuration not stated), for which the Ki on Cannabinoid receptor 1 [1] stood at 203 nM.

Take `Cc1ccc(-c2ncc(C(=O)N3CCNC(=O)C3)nc2-c2ccc(C)cc2)cc1`: the inhibition on Cannabinoid receptor 1 [2] was 29%.

`Cc1ccc(-c2ncc(C(=O)NCCOc3ccccc3)nc2-c2ccc(C)cc2)cc1` showed a Ki on Cannabinoid receptor 1 [1] of 631 nM.

In turn, `Cc1ccc(-c2ncc(C(=O)N[C@H]3CC[C@H](O)CC3)nc2-c2ccc(C)cc2)cc1` displayed an inhibition on Cannabinoid receptor 1 [2] of 54%.

With `CNC(=O)c1cnc(-c2ccc(C)cc2)c(-c2ccc(C)cc2)n1`, the Ki on Cannabinoid receptor 1 [1] was 3850 nM.

Consider `Cc1ccc(-c2ncc(C(=O)NN3CCCCC3)nc2-c2ccc(C)cc2)cc1`, for which the Ki at Cannabinoid receptor 1 [1] stood at 53 nM.

For `Cc1ccc(-c2ncc(C(=O)N(C)Cc3ccccc3)nc2-c2ccc(C)cc2)cc1`, the affinity at Cannabinoid receptor 1 [1], expressed as Ki, was 110 nM.

On Cannabinoid receptor 1 [1], `Cc1ccc(-c2ncc(C(=O)NC(C)CCc3ccccc3)nc2-c2ccc(C)cc2)cc1` (configuration not stated) came in with a Ki of 5 nM.

For `Cc1ccc(-c2ncc(C(=O)NC3CCNC3=O)nc2-c2ccc(C)cc2)cc1` (configuration not stated), on Cannabinoid receptor 1 [2], the inhibition was 46%.

As to `Cc1ccc(-c2ncc(C(=O)NCCCc3ccccc3)nc2-c2ccc(C)cc2)cc1`, the concentration at 4 h in data set [13] was found to be 34 nM. For the same compound, the Ki on Cannabinoid receptor 1 [10] was 80 nM; at Cannabinoid receptor 1 [1], 18 nM. In data set [14], the time of peak concentration (Tmax) was found to be 2 h. The same compound showed an AUC(0-t) at 4 h in data set [15] of 0.256 µM·h. In addition, the Kp at 4 h in data set [16] is 0.4.

The compound `Cc1ccc(-c2ncc(C(=O)N[C@@H]3CCCC[C@@H]3CO)nc2-c2ccc(C)cc2)cc1` registered a Ki at Cannabinoid receptor 1 [1] of 167 nM.

Regarding `Cc1ccc(-c2ncc(C(=O)NCC3CC3)nc2-c2ccc(C)cc2)cc1`, the Ki at Cannabinoid receptor 1 [1] amounted to 178 nM.

On Cannabinoid receptor 1 [1], `Cc1ccc(-c2ncc(C(=O)N[C@@H]3CCCC[C@@H]3O)nc2-c2ccc(C)cc2)cc1` had an inhibition constant (Ki) of 300 nM.

As for `Cc1ccc(-c2ncc(C(=O)NC3Cc4ccccc4C3O)nc2-c2ccc(C)cc2)cc1` (configuration not stated), at Cannabinoid receptor 1 [1], the Ki worked out at 33 nM.

For the compound `Cc1ccc(-c2ncc(C(=O)NCCCN(C)c3ccccc3)nc2-c2ccc(C)cc2)cc1`, affinity on Cannabinoid receptor 1 [1] was put at a Ki of 25 nM.

With `CC(C)C[C@@H](COP(=O)(O)O)NC(=O)c1cnc(-c2ccc(Cl)cc2)c(-c2ccc(Cl)cc2)n1`, in [17], the concentration in solution (solubility) came to 430 µg/mL (≈ 820 µM).

The compound `Cc1ccc(-c2ncc(C(=O)N[C@H](CO)C(C)C)nc2-c2ccc(C)cc2)cc1` had a Ki at Cannabinoid receptor 1 [1] of 237 nM.
